Experimental data as given in ChEMBL document CHEMBL1135925, “Exploration of the pharmacophore of 3-alkyl-5-arylimidazolidinediones as new CB(1) cannabinoid receptor ligands and potential antagonists: synthesis, lipophilicity, affinity, and molecular modeling” (J Med Chem, 2002).

Assays:
[1] = Lipophilicity (calculated by CLIP)
[2] = target: Cannabinoid receptor 1 (Homo sapiens) (UniProt P21554); test: Percent displacement of [3H]-SR-141716A, by compound at 10 uM, in transfected CHO cells expressing the human cannabinoid receptor 1.; assay type: cell-based
Summary of the method: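 Membranes (60 μg) from CHO cells expressing human CB1, cultured in Ham F12 with 10% FCS and G418. Test compound screened at 10 μM against 1 nM [3H]-SR-141716A, 1 h at 30 °C, in 50 mM Tris-HCl pH 7.4 with 3 mM MgCl2, 1 mM EDTA and 0.1% BSA. Nonspecific binding defined with 10 μM WIN-55,212-2 or CP-55,940. PEI-treated GF/C filtration, scintillation counting, triplicates, n = 3–5.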

[3] = Capacity factor (log Kw) was measured; assay type: ADME; conditions: RP-HPLC, methanol/phosphate buffer pH 7.4, extrapolated to 0% methanol
Summary of the method: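 RP-HPLC on a C18 column (250 mm × 4.6 mm, 5 μm particles), UV detection at 250 nm. Four mobile phases of methanol/0.1 M phosphate buffer pH 7.4 (90:10, 80:20, 75:25, 70:30 v/v). k' = (tr − t0)/t0, with t0 the column dead time. Calibrated against reference solutes of known log P (0.64–3.30), and log kw indices correlated with log P.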

Cannabinoid receptor 1 (Homo sapiens), sequence (P21554 whole entry): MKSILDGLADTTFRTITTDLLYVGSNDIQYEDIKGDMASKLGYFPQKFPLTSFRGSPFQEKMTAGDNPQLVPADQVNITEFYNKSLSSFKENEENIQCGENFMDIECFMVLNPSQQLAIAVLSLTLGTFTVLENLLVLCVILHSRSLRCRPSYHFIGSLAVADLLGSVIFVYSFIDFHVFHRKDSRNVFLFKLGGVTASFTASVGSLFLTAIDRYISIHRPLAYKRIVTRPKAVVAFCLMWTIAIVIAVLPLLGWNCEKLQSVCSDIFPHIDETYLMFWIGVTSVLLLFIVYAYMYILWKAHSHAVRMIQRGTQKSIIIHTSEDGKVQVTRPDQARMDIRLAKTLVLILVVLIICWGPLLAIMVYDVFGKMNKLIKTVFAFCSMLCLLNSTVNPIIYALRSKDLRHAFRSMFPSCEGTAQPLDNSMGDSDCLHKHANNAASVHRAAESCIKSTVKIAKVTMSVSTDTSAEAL

Row | Structure (SMILES) | CLIP [1] | Displacement [2] [%] | Log Kw [3]
1 | O=C1NC(Cc2c[nH]c3ccccc23)C(=O)N1CCc1ccccc1 (stereo unspecified) | 2.31 | 64 | –
2 | CC(C)N1C(=O)NC(c2ccccc2)(c2ccccc2)C1=O | 2.89 | < 5 | –
3 | COc1ccc(C2(c3ccc(OC)cc3)NC(=O)N(CCN3CCOCC3)C2=O)cc1 | 2.73 | – | –
4 | O=C1NC(c2ccc(F)cc2)(c2ccc(F)cc2)C(=O)N1CCN1CCOCC1 | 2.81 | – | –
5 | CCCCCCN1C(=O)NC(c2ccc(F)cc2)(c2ccc(F)cc2)C1=O | 5.81 | – | –
6 | CCCCCCN1C(=O)NC(c2ccc(C)cc2)(c2ccc(C)cc2)C1=O | 6.48 | – | –
7 | O=C1NC(c2ccc(Br)cc2)(c2ccc(Br)cc2)C(=O)N1CCN1CCOCC1 | 3.86 | – | 4.5
8 | CCCCCCCN1C(=O)NC(c2ccc(C)cc2)(c2ccc(C)cc2)C1=O | 7.04 | – | –
9 | CCCCCCCCN1C(=O)NC(c2ccc(F)cc2)(c2ccc(F)cc2)C1=O | 6.94 | – | –
10 | O=C1NC(c2ccccc2)(c2ccccc2)C(=O)N1Cc1ccccc1 | 4.11 | – | –
11 | CCCCCCN1C(=O)NC(c2ccc(OC)cc2)(c2ccc(OC)cc2)C1=O | 5.81 | – | –
12 | CCCCCN1C(=O)NC(c2ccccc2)(c2ccccc2)C1=O | 4.8 | – | –
13 | Cc1ccc(C2(c3ccc(C)cc3)NC(=O)N(CCN3CCOCC3)C2=O)cc1 | 3.49 | – | –
14 | CCCCCCN1C(=O)NC(c2ccc(Br)cc2)(c2ccc(Br)cc2)C1=O | 6.87 | – | 6.14
15 | CCCCCCCN1C(=O)NC(c2ccc(F)cc2)(c2ccc(F)cc2)C1=O | 6.42 | – | –
16 | CCCCCCCN1C(=O)NC(c2ccc(Br)cc2)(c2ccc(Br)cc2)C1=O | 7.45 | – | 6.65
17 | O=C1NC(c2ccc(Br)cc2)(c2ccc(Br)cc2)C(=O)N1CCCO | 3.76 | – | –
18 | CCCCCCCCN1C(=O)NC(c2ccccc2)(c2ccccc2)C1=O | 6.5 | – | –
19 | CCCCCCCCN1C(=O)NC(c2ccc(Br)cc2)(c2ccc(Br)cc2)C1=O | 7.99 | – | –
20 | CCCCCCN1C(=O)NC(Cc2c[nH]c3ccccc23)C1=O (stereo unspecified) | 3.21 | 28.8 | 3.17
21 | CCCCN1C(=O)NC(Cc2c[nH]c3ccccc23)C1=O (stereo unspecified) | 2.21 | < 5 | 2.35
22 | O=C1NC(c2ccccc2)(c2ccccc2)C(=O)N1CCN1CCCCC1 | 3.83 | – | 4.11
23 | O=C1NC(Cc2c[nH]c3ccccc23)C(=O)N1CCCc1ccccc1 (stereo unspecified) | 2.8 | 44.3 | –
24 | O=C1NC(Cc2c[nH]c3ccccc23)C(=O)N1Cc1cccc2ccccc12 (stereo unspecified) | 2.92 | 59.8 | 3.08
25 | CCCN1C(=O)NC(c2ccccc2)(c2ccccc2)C1=O | 3.84 | – | 2.93
26 | CN(C)CCN1C(=O)NC(c2ccccc2)(c2ccccc2)C1=O | 2.83 | – | 3
27 | CCCCCCN1C(=O)NC(c2ccccc2)(c2ccccc2)C1=O | 5.37 | – | 4.32
28 | CCCCN1C(=O)NC(c2ccccc2)(c2ccccc2)C1=O | 4.26 | – | 3.46
29 | O=C1NC(c2ccccc2)(c2ccccc2)C(=O)N1CCN1CCOCC1 | 2.16 | – | –
